Assay results reported in PMC8606101 (The Biochemical journal, 2017).
Entries after “also recorded” stand apart in the source; their conditions may differ. Like-named read-outs stand apart in the source and are kept apart here. Each block holds one molecule with its values, some of them ahead of it.

Key:
ADAM10 [1] = conditions: cited from earlier work; for IC50: read-out: Potency (IC50/inhibition constant) ADAM10, cell-based
ADAM9 = molecular target: T1, ADAM9 (Mus musculus, UniProt Q61072); type: cell-based; conditions: for dose dependence of inhibition of ADAM9-dependent release of EphB4-AP: titration; for stimulation of ADAM9-dependent shedding of EphB4-AP: 20 ng/ml PMA, 100 μM PV or 2.5 μM IO, 30 minutes
T1 sequence (Q61072 30-845): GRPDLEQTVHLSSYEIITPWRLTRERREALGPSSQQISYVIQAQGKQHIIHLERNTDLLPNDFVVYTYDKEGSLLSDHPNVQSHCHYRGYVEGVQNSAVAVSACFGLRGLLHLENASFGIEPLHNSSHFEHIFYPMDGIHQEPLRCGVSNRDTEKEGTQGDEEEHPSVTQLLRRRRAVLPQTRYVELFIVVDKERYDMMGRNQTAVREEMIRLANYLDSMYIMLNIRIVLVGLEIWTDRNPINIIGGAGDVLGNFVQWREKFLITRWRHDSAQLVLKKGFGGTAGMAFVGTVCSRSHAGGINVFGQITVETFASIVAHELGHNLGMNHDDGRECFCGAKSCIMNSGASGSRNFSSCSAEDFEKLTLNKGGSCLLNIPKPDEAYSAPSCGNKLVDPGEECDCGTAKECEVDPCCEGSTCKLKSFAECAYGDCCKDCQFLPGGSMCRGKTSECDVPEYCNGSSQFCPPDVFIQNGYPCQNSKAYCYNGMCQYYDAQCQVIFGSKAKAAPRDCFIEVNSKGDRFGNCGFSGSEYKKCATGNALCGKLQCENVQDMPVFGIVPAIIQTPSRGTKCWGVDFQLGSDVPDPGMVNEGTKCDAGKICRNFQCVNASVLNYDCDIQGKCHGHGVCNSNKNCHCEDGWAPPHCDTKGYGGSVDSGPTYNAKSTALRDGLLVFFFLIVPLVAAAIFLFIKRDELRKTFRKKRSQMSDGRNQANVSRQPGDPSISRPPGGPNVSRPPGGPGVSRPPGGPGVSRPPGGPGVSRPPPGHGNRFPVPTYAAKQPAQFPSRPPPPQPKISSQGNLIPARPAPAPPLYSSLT

[2] = system: EphB4-AP background shedding; experiment: Basal/background EphB4-AP shedding in cells expressing inactive ADAM9 E>A; type: cell-based, mouse; conditions: for effect on EphB4-AP shedding in the absence of active A9 (EA9 cells): 20 ng/ml PMA, 100 μM PV or 2.5 μM IO, 30 minutes
In short: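 Adam10/17-/- mEFs were co-transfected (Lipofectamine2000) with ADAM9 E>A plasmid (1.5 µg per 6-well well) and EphB4-AP (1 µg). After a 1 h OptiMEM wash, cells were held in fresh OptiMEM ± stimuli or inhibitor. Times were 30 min for stimuli (pervanadate freshly made from vanadate + H2O2) and 2 h for inhibitors. Readout was colorimetric AP in supernatant/(lysate+supernatant), as fold over untreated cells; mean ± SEM, ≥3 experiments, Dunnett's test.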

[3] = system: recombinant soluble ADAM9; conditions: cited from earlier work; for inhibition of recombinantly expressed ADAM9: concentrations up to 200 nM; for Ki: read-out: Ki recombinant soluble ADAM9
ADAM12 = conditions: read-out: Potency (IC50/inhibition constant) ADAM12, cell-based; cited from earlier work
ADAM17 = conditions: 1 μM; cited from earlier work
ADAM10 [4] = molecular target: T2, ADAM10 (Mus musculus, UniProt O35598); experiment: ADAM10-dependent shedding of BTC-AP in wild type mEFs; type: cell-based; conditions: WT mEFs, Supplementary Figure 2
T2 sequence (O35598 215-749): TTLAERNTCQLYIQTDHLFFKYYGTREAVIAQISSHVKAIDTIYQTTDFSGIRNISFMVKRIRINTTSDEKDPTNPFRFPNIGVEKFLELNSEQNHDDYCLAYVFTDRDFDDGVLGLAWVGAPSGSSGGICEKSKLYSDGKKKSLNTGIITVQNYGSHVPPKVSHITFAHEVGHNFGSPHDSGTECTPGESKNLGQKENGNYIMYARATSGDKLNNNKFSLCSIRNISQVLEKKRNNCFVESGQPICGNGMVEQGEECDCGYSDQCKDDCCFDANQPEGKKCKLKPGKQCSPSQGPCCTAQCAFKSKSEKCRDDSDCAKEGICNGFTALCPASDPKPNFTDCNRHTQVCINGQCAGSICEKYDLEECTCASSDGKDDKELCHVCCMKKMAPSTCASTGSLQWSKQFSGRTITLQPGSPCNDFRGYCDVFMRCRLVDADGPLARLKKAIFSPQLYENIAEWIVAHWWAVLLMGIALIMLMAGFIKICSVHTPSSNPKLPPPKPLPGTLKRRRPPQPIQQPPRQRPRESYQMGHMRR
In short: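 Wild-type mEFs were transiently transfected with AP-tagged betacellulin using Lipofectamine2000. Cells were washed 1 h in OptiMEM, then given fresh OptiMEM with or without test compound for 30 min to 2 h. AP activity was measured colorimetrically in supernatant and lysate from three identical wells. Shedding = supernatant AP / (lysate + supernatant AP).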

ADAM15 = conditions: read-out: Potency (IC50/inhibition constant) ADAM15, cell-based; cited from earlier work

- IC50 (ADAM9): 50 nM
Molecule: CNC(=O)[C@H](Cc1ccccc1)NC(=O)[C@H](CC(C)C)[C@H](CSc1cccs1)C(=O)NO [Batimastat/BB94, Batimastat]
- IC50 (ADAM10 [1]): ~200 nM

Molecule: TIMP-1: tissue inhibitor of metalloproteinases 1
- effect on EphB4 background shedding in EA9 expressing cells ([2]; up to 20 nM, Adam10/17−/− mEFs, 2 hours): no significant effect
- IC50 (ADAM10 [1]): < 1 nM
- inhibition of recombinantly expressed ADAM9 [3]: not inhibited
- effect on ADAM9-dependent increase in EphB4-AP shedding (ADAM9; concentrations up to 20 nM, Adam10/17−/− mEFs, 2 hours): not significantly affected; also recorded: did not affect

- dose dependence of inhibition of ADAM9-dependent release of EphB4-AP (ADAM9; Adam10/17−/− mEFs, 2 hours): dose-dependent manner
Molecule: CC(C)C[C@H](CC(=O)NO)C(=O)N[C@H](C(=O)N[C@@H](C)C(=O)NCCN)C(C)(C)C [TAPI-2]
- Ki ([3]; biochemical assays): 17 nM

- IC50 (ADAM9): 130 nM
- dose dependence of inhibition of ADAM9-dependent release of EphB4-AP (ADAM9; Adam10/17−/− mEFs, 2 hours): dose-dependent manner
Molecule: CNC(=O)[C@@H](NC(=O)[C@H](CC(C)C)[C@H](O)C(=O)NO)C(C)(C)C [Marimastat]
- Ki ([3]; biochemical assays): 274 nM

Molecule: C[C@H](CCC(=O)O)C[C@H](C)C[C@H](C)C(=O)/C=C(\O)[C@H](C)C[C@H](C)C/C=C/[C@@H](C)[C@@H](O)[C@@H](C)[C@@H](O)C[C@@H]1CC[C@@](C)([C@H]2CC[C@@](C)([C@@H](C)O)O2)O1 [ionomycin]
- effect on EphB4-AP shedding in the absence of active A9 (EA9 cells) [2]: had no effect
- stimulation of ADAM9-dependent shedding of EphB4-AP (ADAM9; Adam10/17−/− mEFs): not responsive

- IC50 (ADAM9): 720 nM
- dose dependence of inhibition of ADAM9-dependent release of EphB4-AP (ADAM9; Adam10/17−/− mEFs, 2 hours): dose-dependent manner
Molecule: CNC(=O)[C@H](Cc1c[nH]c2ccccc12)NC(=O)[C@@H](CC(=O)NO)CC(C)C [GM6001]
- IC50 (ADAM12): 5930 nM

- lowest concentration inhibiting shedding of the ADAM10 substrate betacellulin-AP (ADAM10 [4]): 0.04 µM
- effect on ADAM9-mediated shedding of EphB4-AP (ADAM9; concentrations of up to 10 μM, Adam10/17−/− mEFs): did not block
- effect on ADAM9-dependent processing of EphB4-AP (ADAM9; concentrations up to 5 μM): did not block
Molecule: CNC(=O)[C@@H](NC(=O)[C@H](CCCc1ccccc1)[C@H](C)N(O)C=O)C(C)(C)C [GI254023X]
- block of ADAM17 in cell-based assays (ADAM17): not ADAM17
- block of ADAM10 in cell-based assays (ADAM10 [1]; 1 μM): blocks ADAM10
- IC50 ([3]; read-out: IC50 soluble ADAM9, biochemical assays): 280 ± 110 nM

- lowest concentration effectively inhibiting ADAM9 activity (ADAM9; increasing inhibition between 1 and 10 μM): 0.5 µM
Molecule: GW280264X

- stimulation of ADAM9-dependent shedding of EphB4-AP (ADAM9; Adam10/17−/− mEFs): not responsive
Molecule: pervanadate
- effect on EphB4-AP shedding in the absence of active A9 (EA9 cells) [2]: had no effect

Molecule: CCCCCCCCCCCCCC(=O)O[C@@H]1[C@@H](C)[C@@]2(O)[C@@H](C=C(CO)C[C@]3(O)C(=O)C(C)=C[C@@H]23)[C@@H]2C(C)(C)[C@]12OC(C)=O [PMA, phorbol-12 myristate 13-acetate]
- effect on EphB4-AP shedding in the absence of active A9 (EA9 cells) [2]: had no effect
- stimulation of ADAM9-dependent shedding of EphB4-AP (ADAM9; Adam10/17−/− mEFs): did not enhance

- reduction of the activity of ADAM9 (ADAM9; 10 nM): 40-50%
- reduction of the activity of ADAM9 (ADAM9; 20 nM): 75%
- effect on ADAM9-dependent EphB4-AP shedding (ADAM9; 20 nM, Adam10/17−/− mEFs, 2 hours): strongly
B1: TIMP-3: tissue inhibitor of metalloproteinases 3 (protein, UniProt P35625 24-211, looked up)
Metalloproteinase inhibitor 3: CTCSPSHPQDAFCNSDIVIRAKVVGKKLVKEGPFGTLVYTIKQMKMYRGFTKMPHVQYIHTEASESLCGLKLEVNKYQYLLTGRVYDGKMYTGLCNFVERWDQLTLSQRKGLNYRYHLGCNCKIKSCYYLPCFVTSKNECLWTDMLSNFGYPGYQSKHYACIRQKGGYCSWYRGWAPPDKSIINATDP
- IC50 (ADAM15): ~20 nM
- IC50 (ADAM10 [1]): < 1 nM
- inhibition of recombinantly expressed ADAM9 [3]: not inhibited
- effect on ADAM9-dependent EphB4-AP shedding (ADAM9; 10 nM, Adam10/17−/− mEFs, 2 hours): inhibited ADAM9 partially; also recorded: partially blocked
